# HCT116 bCat-KO: beta-catenin-lacking colon tumor cell growth suppression. HCT116 beta-catenin knockout viability, CellTiter-Glo, 60 h; hits give low values. viability, % at 10 µM. 140,000 compounds, 1.5% hits. AID 818;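 active = viability at or under a set limit, the compound median less 4 SD, cut at about 6% in these data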;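 note: 0% = Hyamine 1622 control at 20 µM and 100% = untreated cell control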
# HUVEC prolif 384: human endothelial cell proliferation inhibition | HUVEC proliferation, CellTiter-Glo luminescence, 72 h; hits give low values | viability, % at 10 µM (by protocol) | 86,000 compounds, 1.1% hits;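 active = viability at or below 30%; inactive = viability above 30%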;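 note: 100% = median luminescence of DMSO-only cell control wells on each plate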
# PTEN del growth: growth suppressors of cells with PTEN tumor suppressor deletion; HCT116 PTEN-null viability, CellTiter-Glo, 60 h; hits give low values; viability, % at 10 µM; 140,000 compounds, 1.2% hits; AID 827;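 active = viability at or below a set limit, 4 SD under the median of all tested compounds, cut at about 3.7% in these data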;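 note: PTEN knockout HCT116 line with beta catenin targeted HCT116 as companion control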
# H69AR inhibit: growth inhibitors of human H69AR lung tumor cells. H69AR lung tumor viability, ATP luminescence, 72 h; hits give low values. viability, % at 10 µM. 85,000 compounds, 6% hits. AID 598;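 active = viability at or below 40%; inactive = viability above 40%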;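 note: multidrug resistant small cell line overexpressing MRP-1 efflux transporter; 100% = mean luminescence of untreated control wells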
# Fibroblast inh: blocks proliferation of human lung fibroblasts; LL 47 human lung fibroblast viability, ATP luminescence; hits give low values; viability, % at 10 µM; AID 719; 85,000 compounds, 1.1% hits;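 active = viability at or below 50% in the single dose screen; inactive = viability above 50%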;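 note: compound exposure lasted 72 h before the ATP readout; 100% = median luminescence of untreated cell-only wells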
#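 Material: human LL 47 lung fibroblast cells; quantity: 1,150 cells/well; medium: IMEM plus 15% FBS; doses: 0.1% DMSO in all compound wells; timing: overnight attachment after seeding, then 72 h compound exposure at 37 °C; detection: CellTiter-Glo luminescence; measure: % viability of median cell-only signal; controls: cell-only wells, no compound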
# * hit, by the source's call; / = no result shown. Many of the other results were omitted from the sample, so hits are more common in it than they were.
SMILES,HCT116 bCat-KO,HUVEC prolif 384,PTEN del growth,H69AR inhibit,Fibroblast inh
CCOC(=O)/C(=N\Nc1ccccc1)c1csc(Nc2ccc(C)cc2)n1,42,25*,34,3.3*,79
COc1cccc(/C(O)=C/c2nc3ccc(C(=O)NCCc4cccc(C)c4)cc3[nH]c2=O)c1,8,/,4,/,/
CC(CNC(=O)C(=O)NC(C)CCc1ccccc1)Cc1ccccc1 (centres undefined),58,/,36,/,/
CCN(CC)C(=O)C1CCCN(c2ccc([N+](=O)[O-])cc2/C=N/NC(=O)c2cccc(O)c2)C1 (centres undefined),56,/,51,/,/
COc1ccc(OC)c(S(=O)(=O)NC2CCN(Cc3ccccc3)CC2)c1,59,90,66,76,103
Cc1ccnc(NC(=O)c2c(O)c3ccccc3n(C)c2=O)c1,/,131,/,5.7*,76
Cn1nc(-c2ccc(Cl)cc2)c2cc(C(=O)NCC3CCCO3)sc21 (centres undefined),53,76,58,51,79
COc1cccc(Oc2cn[nH]c2-c2ccc(OC)cc2O)c1,94,51,88,8.1*,94
CC1=C(C#N)CCC(=O)N1Cc1ccc(C)cc1,87,/,89,/,/
O=C(Nc1cccnc1)c1ccc(COc2ccccc2Br)o1,26,24*,27,44,59
CCCCCN=Cc1c(C)[nH]n(-c2nc3ccccc3s2)c1=O,17,13*,16,6.4*,29*
CSc1cc(-c2ccc(Cl)cc2)n(Cc2ccccc2)c(=O)c1C#N,90,8.8*,94,5.4*,27*
O=C(N1CCOCC1)N1CCCN(C(=O)N2CCOCC2)CC1,104,92,103,36*,100
CCNc1ccc(Br)cc(C(=O)/C=C/c2c(Cl)cccc2Cl)c1=O,3.5*,7.9*,1.5*,2.0*,63
Cc1ccc2nc(N/C(N)=N/S(=O)(=O)c3ccc([N+](=O)[O-])cc3)nc(C)c2c1,62,/,67,/,/
Cc1ccc(CNCc2cc3c(C(C)(C)C)nn(-c4ccccc4)c3[nH]c2=O)cc1,3.7*,67,5,1.9*,65
C/C(=N/OCC(=O)NCCCCCCNC(=O)CO/N=C(/C)c1cccs1)c1cccs1,81,/,84,/,/
CC1(C)Cc2c(C#N)c(N3CCN(C(=O)c4ccccc4)CC3)nc(Cc3ccccc3)c2CO1,84,83,70,29*,97
CCC(=O)Nc1nnc(SCC(=O)c2ccc3c(c2)Cc2ccccc2-3)s1,107,/,95,/,/
CCC(=O)Nc1ccc(C(=O)NNC(=O)COc2cc(C)ccc2C)cc1,97,/,113,/,/
C[C@]12CC[C@@H]3c4ccc(OC(=O)c5ccccc5)cc4CC[C@H]3[C@@H]1CC[C@@H]2O,47,55,44,26*,93
Cc1nc2cc3nc(C(F)(F)F)[nH]c3cc2[nH]1,85,/,108,/,/
N/C(=N\c1nc2ccccc2o1)NC(=O)c1ccccc1NC(=O)c1ccccc1,72,70,85,27*,70
Cc1ccc(S(=O)(=O)N2CCC(n3nnc4cc(C)ccc43)CC2)cc1,93,84,92,88,89
Cc1ccc(-c2nn(C)c(=O)c3ccccc23)cc1CNC(=O)Cn1nc(-c2ccccc2)c2ccccc2c1=O,89,86,101,1.6*,99
SMILES,HCT116 bCat-KO,HUVEC prolif 384,PTEN del growth,H69AR inhibit,Fibroblast inh
CCOc1cc2[nH]c(=S)n(CCCN3CCN(C)CC3)c(=O)c2cc1OCC,/,86,/,95,99
Cc1ccc(S(=O)(=O)Nc2ccccc2-c2ccccc2NS(=O)(=O)c2ccc(C)cc2)cc1,76,/,76,/,/
COC(=O)C1=C(C)NC(C)=C(C(=O)OC)C1c1ccccc1[N+](=O)[O-],1.6*,81,1.9*,8.5*,56
Cc1ccc(NC2=CC(=O)C(=O)c3ccccc32)cc1,1.2*,6.5*,0.6*,3.4*,7.3*
CN1CCN(c2ccc([N+](=O)[O-])cc2/C=N/NC(=O)c2cccc([N+](=O)[O-])c2)CC1,5.3*,/,4,/,/
Cc1ccc(S(=O)(=O)Nc2cccc3cccnc23)cc1,1.6*,46,1.6*,1.9*,5.8*
Cc1nc(Cl)c(C(=O)NC(=O)NCc2ccccc2)c(C)c1Cl,90,/,84,/,/
CS(=O)(=O)N1CCN(c2ccccc2NC(=O)c2ccc(-c3ccc(Cl)cc3Cl)o2)CC1,67,89,69,69,97
COc1ccc(OC)c(/C(O)=C/C(=O)C(=O)Nc2cc(C)cc(C)c2)c1,82,113,86,17*,92
O=C(N1CCN(c2ccccc2)CC1)C1(c2cccs2)CCOCC1,81,/,78,/,/
COc1cc(/C=C2\CCc3ccccc3C2=O)cc(OC)c1OC,2.0*,/,1.7*,/,/
CCc1ccc2c(c1)C(c1ccc([N+](=O)[O-])cc1)=NNC(c1ccc(C)cc1)=N2,39,/,32,/,/
Cc1ccc(-c2nnc(N3CCN(c4ccccn4)CC3)c3ccccc23)cc1,3.5*,53,5,47,83
C=CCC(Nc1ccccc1)C12C=CC(O1)C(C(=O)OC)=C2C(=O)OC (centres undefined),2.3*,45,1.9*,1.0*,3.1*
COc1ccc(-c2noc(CSc3nnc(Cc4ccccc4)n3-c3cccc(C)c3)n2)cc1OC,86,99,73,56,95
COc1cccc(C2C=C(c3ccc(OC)cc3OC)Nc3nnnn32)c1 (centres undefined),10,64,9,15*,62
Cc1ccc(C)c(C(=O)COC(=O)c2ccccc2N2C(=O)C3C4CCC(C4)C3C2=O)c1 (centres undefined),94,/,75,/,/
Cc1cc(N2C(=O)C3C4CC(C(Br)C4Br)C3C2=O)no1 (centres undefined),98,/,97,/,/
O=C(NNC1=C(C(=O)C(F)(F)F)CCC1)c1cccc(Cl)c1,37,23*,37,29*,69
N#C/C(=C/c1ccc(N2CCCCCC2)o1)c1cccc(F)c1,47,95,69,37*,87
Cc1ccccc1OCc1nc(-c2ccc(NC(=O)c3ccco3)cc2)no1,87,70,94,93,94
Cc1cccc(S(=O)(=O)C(C#N)c2nc3ccccc3nc2N2CC(C)OC(C)C2)c1 (centres undefined),89,74,84,70,85
c1ccc(Oc2cccc(OCCCCSc3ncccn3)c2)cc1,92,115,97,91,100
CC(C)c1cccc(C(C)C)c1NC(=O)Cn1c(=O)cnc2ccccc21,78,/,88,/,/
CC(=O)N(C)c1ccc(OCC(O)Cn2c3ccc(Cl)cc3c3cc(Cl)ccc32)cc1 (centres undefined),2.8*,/,1.8*,/,/
Oc1ccc(C2Nc3cccc4cccc(c34)N2)c(O)c1,95,82,81,17*,83
O=C(NCc1cccs1)c1ccc([N+](=O)[O-])cc1Cl,94,/,104,/,/
CCc1ccc(NC(=O)C(CC)Sc2nc3cc4c(cc3c(=O)n2Cc2ccco2)OCO4)cc1 (centres undefined),1.8*,35,15,9.8*,28*
CCCC1CCc2c(sc(NC(=O)OCC)c2C#N)C1 (centres undefined),33,56,26,28*,84
Cc1ccc(-c2nc3cccnc3o2)cc1NC(=O)COc1ccc(C(C)(C)C)cc1,67,18*,58,44,82

# Screening results: PubChem, SRMLSC
